Calls of active or inactive are those of the source. No cut-off for these calls is given here.
Columns and labels:
[1] = Half life in Wistar rat at 10 mg/kg, po by LC-MS/MS analysis; type: ADME, organism-based; conditions: in vivo
How it was run: (§1)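 Male Wistar rats dosed orally at 10 mg/kg with HCl salt as solution in 10% DMSO, 50% PEG400, 40% water pH 5. Catheter blood over 0-24 h into heparin, plasma by LC-MS/MS. Non-compartmental PK; n = 3, mean (SD).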

[2] = Solubility of the compound in 60% PEG400/40% water at pH 3.5 by HPLC analysis; type: physicochemical
How it was run: (§2)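 1 mg of HCl salt mixed with vehicle (0.5 mL total), target 1 mg/mL. Components added in order: organic solvent (DMSO, ethanol or NMP), then PEG400, then water, vortexing after each addition. Sonicated 15 min, left 3 h at room temperature, then centrifuged 5 min.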

[3] = Solubility of the compound in 10% EtOH/50% PEG400/40% water at pH 3.5 by HPLC analysis; type: physicochemical; how it was run: as §2
[4] = MRT in Wistar rat at 2 mg/kg, iv by LC-MS/MS analysis; type: ADME, organism-based; conditions: in vivo
How it was run: (§3)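 Male Wistar rats, n = 3 per route, dosed with HCl salt as 1 mg/mL solution in 10% DMSO/50% PEG400/40% water pH 5. Doses 2 mg/kg iv or 10 mg/kg po. Heparinised blood sampled via catheter (0–4 h iv, 0–24 h po), plasma analysed by LC-MS/MS. Parameters derived by non-compartmental analysis.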

[5] = Cmax in Wistar rat at 10 mg/kg, po by LC-MS/MS analysis; type: ADME, organism-based; set-up: dose 10 mg/kg, route oral; conditions: in vivo; how it was run: as §1
[6] = Solubility of the compound in 10% EtOH/50% PEG400/40% water at pH 5 by HPLC analysis; type: physicochemical; how it was run: as §2
[7] = Solubility of the compound in 10% DMSO/50% PEG400/40% water at pH 5 by HPLC analysis; type: physicochemical; how it was run: as §2
[8] = Solubility of the compound in 10% DMSO/90% water at pH 7 by HPLC analysis; type: physicochemical; how it was run: as §2
[9] = Solubility of the compound in 10% DMSO/90% water at pH 3.5 by HPLC analysis; type: physicochemical; how it was run: as §2
[10] = Solubility of the compound in 10% NMP/50% PEG400/40% water at pH 5 by HPLC analysis; type: physicochemical; how it was run: as §2
[11] = MRT in Wistar rat at 10 mg/kg, po by LC-MS/MS analysis; type: ADME, organism-based; conditions: in vivo; how it was run: as §3
[12] = AUC (0 to t) in Wistar rat at 10 mg/kg, po by LC-MS/MS analysis; type: ADME, organism-based; conditions: in vivo
How it was run: (§4)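 Male Wistar rats (n = 3), single oral dose of 10 mg/kg HCl salt given as 1 mg/ml solution in 10% DMSO, 50% PEG400, 40% water pH 5. Blood drawn from catheter over 0–24 h into heparin tubes. Plasma spun off, stored at -80 °C, quantified by LC-MS/MS. Parameters by non-compartmental analysis, mean (SD).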

[13] = AUC (0 to t) in Wistar rat at 2 mg/kg, iv by LC-MS/MS analysis; type: ADME, organism-based; conditions: in vivo
How it was run: (§5)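 Male Wistar rats (n = 3), intravenous dose of 2 mg/kg HCl salt as 1 mg/ml solution in 10% DMSO, 50% PEG400, 40% water pH 5. Catheter blood sampling over 0–4 h into heparin. Plasma separated, stored at -80 °C, measured by LC-MS/MS. Non-compartmental estimation, mean (SD).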

[14] = Solubility of the compound in 60% PEG400/40% water at pH 5 by HPLC analysis; type: physicochemical; how it was run: as §2
[15] = Tmax in Wistar rat at 10 mg/kg, po by LC-MS/MS analysis; type: ADME, organism-based; conditions: in vivo; how it was run: as §3
[16] = Solubility of the compound in 60% PEG400/40% water at pH 7 by HPLC analysis; type: physicochemical; how it was run: as §2
[17] = Oral bioavailability in Wistar rat at 10 mg/kg by LC-MS/MS analysis; type: ADME, organism-based; conditions: in vivo; how it was run: as §3
[18] = Terminal half life in Wistar rat at 2 mg/kg, iv by LC-MS/MS analysis; type: ADME, organism-based; conditions: in vivo, read-out: beta t1/2 (converted); how it was run: as §3
[19] = AUC (0 to infinity) in Wistar rat at 2 mg/kg, iv by LC-MS/MS analysis; type: ADME, organism-based; set-up: dose 2 mg/kg, time infinity, route intravenous; conditions: in vivo; how it was run: as §5
[20] = Solubility of the compound in 10% DMSO/90% water at pH 5 by HPLC analysis; type: physicochemical; how it was run: as §2
[21] = Solubility of the compound in 10% DMSO/50% PEG400/40% water at pH 3.5 by HPLC analysis; type: physicochemical; how it was run: as §2
[22] = Solubility of the compound in 10% NMP/50% PEG400/40% water at pH 3.5 by HPLC analysis; type: physicochemical; how it was run: as §2
[23] = AUC (0 to infinity) in Wistar rat at 10 mg/kg, po by LC-MS/MS analysis; type: ADME, organism-based; set-up: dose 10 mg/kg, time infinity, route oral; conditions: in vivo; how it was run: as §4
HeLa [24] = assay: Induction of autophagy in human HeLa cells assessed as increase in LC3-2 to LC3-1 ratio at 10 uM after 6 hrs by immunoblot analysis relative to control; type: functional
How it was run: (§6)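 HeLa cells exposed 6 h to test agent (0.625–10 μM series) or chloroquine (1.25–100 μM series) vs DMSO; lysed in 1% Triton buffer (25 mM Tris pH 8.0, 150 mM NaCl, DTT, protease/phosphatase inhibitors), 14% SDS-PAGE, immunoblot with anti-LC3, anti-pH3(Ser10), β-actin loading. LC3-II/LC3-I band intensity ratio expressed relative to DMSO control.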

HeLa [25] = assay: Induction of autophagy in human HeLa cells assessed as increase in LC3-2 to LC3-1 ratio at 2.5 uM after 6 hrs by immunoblot analysis relative to control; type: functional; how it was run: as §6
HeLa [26] = assay: Induction of mitotic arrest in human HeLa cells assessed as formation of disorganized spindles at 15 to 25 uM after 6 hrs by DAPI staining-based immunofluorescence analysis; type: functional, cell-based
HeLa [27] = assay: Induction of autophagy in human HeLa cells assessed as increase in LC3-2 to LC3-1 ratio at 1.25 uM after 6 hrs by immunoblot analysis relative to control; type: functional; how it was run: as §6
HeLa [28] = assay: Induction of mitotic arrest in human HeLa cells assessed as formation of misaligned chromosomes at 15 to 25 uM after 6 hrs by DAPI staining-based immunofluorescence analysis; type: functional, cell-based
HeLa [29] = assay: Inhibition of mitotic progression in human HeLa cells assessed as upregulation of phosphorylated histone H3 (Ser10) level up to 100 uM after 6 hrs by immunoblot analysis; type: functional, cell-based
How it was run: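 HeLa cells treated 6 h with 0.625–10 μM test agent or chloroquine (1.25–100 μM), or DMSO. Lysis in 1% Triton buffer (pH 8.0) with protease and phosphatase inhibitors, 14% SDS-PAGE, immunoblot for LC3, pH3 (Ser10) and β-actin. Band intensity ratios (LC3-II/LC3-I; pH3) expressed relative to DMSO control.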

HeLa [30] = assay: Induction of autophagy in human HeLa cells assessed as increase in LC3-2 to LC3-1 ratio at 50 uM after 6 hrs by immunoblot analysis relative to control; type: functional; how it was run: as §6
HeLa [31] = assay: Induction of autophagy in human HeLa cells assessed as increase in LC3-2 to LC3-1 ratio at 100 uM after 6 hrs by immunoblot analysis relative to control; type: functional; how it was run: as §6

Cl.N#C/C(=C\c1cccc2cnccc12)c1c[nH]c2ccccc12
half-life [1]: 96 min | solubility [2]: 1060 µg/mL | solubility [3]: 1300 µg/mL | MRT [4]: 17.4 min | Cmax [5]: 1130 ng/mL | solubility [6]: 741 µg/mL | solubility [7]: 1200 µg/mL | solubility [8]: 3 µg/mL | solubility [9]: 7 µg/mL | solubility [10]: 1170 µg/mL | MRT [11]: 113 min | AUC(0-t) [12]: 1690 ng·h/mL | AUC(0-t) [13]: 820 ng·h/mL | solubility [14]: 940 µg/mL | Tmax [15]: 43.2 min | solubility [16]: 869 µg/mL | bioavailability [17]: 43% | half-life [18]: 21.6 min | AUC(0-inf) [19]: 822 ng·h/mL | solubility [20]: 6 µg/mL | solubility [21]: 966 µg/mL | solubility [22]: 1220 µg/mL | AUC(0-inf) [23]: 1770 ng·h/mL

CCN(CC)CCCC(C)Nc1ccnc2cc(Cl)ccc12 (stereo unspecified) [CHLOROQUINE]
fold change (FC) (HeLa [24]): 3.1 | fold change (FC) (HeLa [25]): 1.9 | Activity (HeLa [26]): inactive | fold change (FC) (HeLa [27]): 1.7 | Activity (HeLa [28]): inactive | inhibition (HeLa [29]): inactive | fold change (FC) (HeLa [30]): 4.2 | fold change (FC) (HeLa [31]): 4.2

Source: ChEMBL document CHEMBL4270554, “Discovery of the cancer cell selective dual acting anti-cancer agent (Z)-2-(1H-indol-3-yl)-3-(isoquinolin-5-yl)acrylonitrile (A131)” (Eur J Med Chem, 2018)
